Screening results as filed in PubChem BioAssay.
Rows were chosen to be rich in hits. Some 1.4% of all compounds tested hit in one or more screens of this group.
FXIIa inh – factor XIIa (human) inhibition. 220,000 tested, 0.3% active. inhibition, % at 5 µM. AID 800. P00748. purified FXIIa, Boc-QGR-AMC fluorogenic substrate, 2 h; in the data active = inhibition above about 40%;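 note: 0% = enzyme with no compound and 100% = blank without enzyme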
thrombin 1536 – inhibitors of human thrombin; P00734; alpha-thrombin, Boc-VPR-AMC fluorogenic substrate cleavage; inhibition, % at 5 µM; 220,000 tested, 0.26% active; AID 1046;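 active = inhibition at or above 40%; inactive = inhibition below 40%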;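 note: 0% = enzyme with no compound and 100% = wells without enzyme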
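signal = AMC fluorescence, 355/460 nm | material = human alpha-thrombin enzyme | control set = enzyme without compound as high, wells lacking enzyme as low | times = reaction at room temperature | read-out basis = percent inhibition scaled between no-compound controls and no-enzyme blanks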
m-calpain inh – calpain II (pig) inhibition. AID 1236. purified calpain II, fluorogenic peptide substrate, 30 min. 220,000 tested, 0.37% active. inhibition, % at 16 µM;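 active = inhibition above about 50%, limit read from the data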
FXIa inh – blocks human coagulation factor XIa protease activity | P03951 | purified FXIa, Boc-Glu-Ala-Arg-AMC fluorogenic substrate | inhibition, % at 5 µM | 220,000 tested, 0.14% active | AID 798;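 active = inhibition of at least 40%; inactive = inhibition below 40%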;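 note: fluorescence of freed AMC excited at 355 nm; 0% = enzyme without compound and 100% = no enzyme blank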
Furin inhibitor – inhibitors of human furin. AID 463115. purified furin, fluorogenic substrate cleavage. P09958. inhibition, % at 20 µM or 30 µM. 220,000 tested, 0.061% active; in the data active = inhibition above about 25%
KLK5 inh – blocks human kallikrein 5 protease activity. recombinant hK5, fluorogenic AMC substrate cleavage. 210,000 tested, 0.59% active. Q9Y337. AID 873. inhibition, % at 5 µM;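 active = inhibition of 40% or more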;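 note: 0% = enzyme controls without compound and 100% = no-enzyme blanks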
* marks the source's active call; other numbers are inactive results; x = no result shown.

SMILES | FXIIa inh | thrombin 1536 | m-calpain inh | FXIa inh | Furin inhibitor | KLK5 inh
CCN(CC)C(=O)CSc1nc2ccsc2c(=O)n1CCCC(=O)NCCc1ccc(S(N)(=O)=O)cc1 | 9 | -13 | 26 | 6 | -11 | -3
Cc1ccccc1NC(=S)NCCc1c[nH]c2ccccc12 | 12 | 1 | 27 | 3 | 3 | -14
Cc1ccc(-c2nc(NCc3ccco3)n(S(C)(=O)=O)n2)cc1 | 5 | 3 | -17 | -3 | -17 | -11
Cc1ccc(NC(=O)CN(c2ccccc2)S(=O)(=O)N(C)C)cc1C | 20 | 28 | 21 | 9 | -20 | 43*
O=C(c1noc2c1CCc1ccccc1-2)N1CCOCC1 | -7 | 1 | -16 | -9 | -14 | 72*
CCCC(=O)Nc1ccc(Cl)c(NC(=S)NC(=O)c2cc3ccccc3o2)c1 | 8 | 5 | 52* | 8 | -6 | -19
O=C(NCc1ccccc1)C1COc2ccccc2O1 (stereo not given) | 15 | 6 | -16 | 5 | 30* | -7
CCN(/N=C/C=C/c1ccccc1)c1cc(=O)n(C)c(=O)[nH]1 | 0 | -1 | 52* | -4 | 22 | 0
Cc1ccc(NC(=O)c2ccc3ccccc3n2)cc1S(=O)(=O)N1CCOCC1 | 24 | 48* | 17 | 28 | -16 | 15
COc1ccc(C(=O)C(OC(=O)c2ccc(C)c(NC(C)=O)c2)c2ccccc2)cc1 (stereo not given) | 19 | 1 | -21 | 16 | -17 | 3
CC(=O)N1CCCN(Cc2cn(-c3cc(C)ccc3C)nc2-c2ccccc2)CC1 | 6 | -9 | -8 | -1 | -16 | 2
Cc1ccc(C)c(Cn2c(CO)nc3ccccc32)c1 | -6 | 17 | 4 | 7 | -27 | 41*
CC(=O)/C(=C/Nc1ccc(Oc2ccccc2)cc1)c1ccccc1 | 4 | -1 | 23 | 5 | 2 | -24
CCn1cc(S(=O)(=O)CC(=O)Nc2ccc(OC)cc2)c2ccccc21 | 31 | 30 | 13 | 18 | -23 | 41*
COC(=O)c1cccc(NC(N)=S)c1 | x | -3 | -1 | 0 | -25 | 4
O=c1[nH]c2ccsc2c(=O)n1CCO | 3 | -7 | -12 | -4 | -23 | -1
Cc1ccc(C)c(NC(=S)NCCc2c[nH]c3ccccc23)c1 | 15 | 10 | 15 | -8 | -3 | 42*
COc1ccc(CCCc2n[nH]c(=S)o2)cc1C | 13 | -1 | -1 | 2 | -26 | 6
CC(C)CC1NC(=O)N(Cc2nc3ccccc3s2)C1=O (stereo not given) | 11 | 4 | -11 | 3 | -10 | 5
CCOC(=O)c1c(NC(=O)CSc2nnc(-c3cccnc3)o2)sc(C(C)=O)c1C | 19 | 18 | 23 | 1 | -20 | 48*
COc1cccc(NC(C)(C)c2nnnn2-c2c(C)cccc2C)c1 | 66* | 1 | 24 | 44* | -5 | 29
COc1ccc(-c2ncccc2OC(=O)C23CC4CC(CC(C4)C2)C3)cc1 | -1 | 18 | 16 | 3 | -41 | 60*
S=c1[nH]nc(COc2ccc(Cl)cc2)n1C1CCCCC1 | 12 | 2 | 32 | 7 | -16 | -9
CSc1ccc(NC(=O)Nc2ccc(C(=O)NCC(=O)O)cc2)cc1 | 2 | -8 | 17 | -2 | 1 | 64*
COC(=O)c1ccc(NC(=O)CC2C(=O)N(C)C(=S)N2Cc2ccc(S(N)(=O)=O)cc2)cc1 (stereo not given) | 22 | 18 | 10 | 31 | 3 | 54*
Cc1nc(C)c(C(=O)NCCC(c2ccccc2)c2ccccc2)o1 | -1 | -3 | -57 | -9 | -14 | -10
O=C1C2C3c4ccccc4C(c4ccccc43)C2C(=O)N1/N=C/c1cccc(O)c1 (stereo not given) | 24 | 20 | 8 | 4 | -18 | 42*
COc1ccc(C(=O)Nc2cccc(S(C)(=O)=O)c2)cc1OC | 22 | 11 | 27 | 28 | -7 | 43*
CC1CCCC(C)N1/N=C/c1ccc(C#N)cc1 (stereo not given) | 6 | -2 | -14 | -1 | -25 | 0
CCOC(=O)c1cccc(NC(=O)CSc2nnc(-c3ccoc3C)n2CCOC)c1 | 48* | 15 | 21 | 22 | -16 | 32
